In ChEMBL document CHEMBL4350961, “Discovery of Pyrrolo[3,2- d]pyrimidin-4-one Derivatives as a New Class of Potent and Cell-Active Inhibitors of P300/CBP-Associated Factor Bromodomain” (J Med Chem, 2019):
Active and inactive are the calls of the source.

Legend:
[1] = molecular target: Serine/threonine-protein kinase DCLK3 (Homo sapiens) (UniProt Q9C098); test: Inhibition of recombinant human DCAMKL3 (345 to end residues) at 10 uM using KKLNRTLSFAEPG as substrate measured after 40 mins in presence of [gamma33P]ATP by scintillation counting method
[2] = molecular target: Serine/threonine-protein kinase WNK4 (Homo sapiens) (UniProt Q96J92); test: Inhibition of human WNK4 using myelin basic protein as substrate measured after 120 mins in presence of [gamma33P]ATP by scintillation counting method
[3] = molecular target: Dual specificity mitogen-activated protein kinase kinase 1 (Homo sapiens) (UniProt Q02750); test: Inhibition of recombinant full-length human MEK1 at 10 uM using unactive MAPK2 as substrate measured after 40 mins in presence of [gamma33P]ATP by scintillation counting method
[4] = test system: Angiopoietin-1 receptor (Homo sapiens), Q02763 [Q939H,Q940H,R849W]; test: Inhibition of human Tie2 Q939H/Q940H/R849W mutant (771 to end residues) using EFPIYDFLPAKKK as substrate measured after 40 mins in presence of [gamma33P]ATP by scintillation counting method
[5] = test system: Proto-oncogene tyrosine-protein kinase receptor Ret (Homo sapiens), P07949 [V804L]; test: Inhibition of human Ret V804L mutant (658 to end residues) using KKKSPGEYVNIEFG as substrate measured after 40 mins in presence of [gamma33P]ATP by scintillation counting method
Procedure, shortened: (§1)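 Kinase panel of 422 kinases screened by Eurofins KinaseProfiler at a single test-compound concentration of 10 µM.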

[6] = molecular target: Dual specificity tyrosine-phosphorylation-regulated kinase 1B (Homo sapiens) (UniProt Q9Y463); test: Inhibition of recombinant full-length human DYRK1B at 10 uM using RRRFRPASPLRGPPK as substrate measured after 40 mins in presence of [gamma33P]ATP by scintillation counting method
[7] = molecular target: FKBP12A/mTOR (Homo sapiens) (UniProt P62942+P42345); test: Inhibition of recombinant full-length human mTOR/FKBP12 at 10 uM measured after 40 mins in presence of [gamma33P]ATP by scintillation counting method; format: protein-complex assay
[8] = molecular target: Serine/threonine-protein kinase DCLK2 (Homo sapiens) (UniProt Q8N568); test: Inhibition of recombinant human DCAMKL2 (376 to end residues) at 10 uM using KKLNRTLSFAEPG as substrate measured after 40 mins in presence of [gamma33P]ATP by scintillation counting method
Homo sapiens = organism: Homo sapiens; test: Inhibition of human activated Tec F514V mutant (174 to end residues) using EFPIYDFLPAKKK as substrate measured after 40 mins in presence of [gamma33P]ATP by scintillation counting method
[9] = molecular target: Serine/threonine-protein kinase 32A (Homo sapiens) (UniProt Q8WU08); test: Inhibition of recombinant full-length human STK32A at 10 uM using casein as substrate measured after 120 mins in presence of [gamma33P]ATP by scintillation counting method
[10] = test system: TGF-beta receptor type-1 (Homo sapiens), P36897 [T204D]; test: Inhibition of human TGFBR1 T204D mutant (200 to end residues) using casein as substrate measured after 40 mins in presence of [gamma33P]ATP by scintillation counting method
[11] = molecular target: Serine/threonine-protein kinase B-raf (Homo sapiens) (UniProt P15056); test: Inhibition of recombinant human BRAF (416 to end residues) at 10 uM using myelin basic protein as substrate measured after 40 mins in presence of [gamma33P]ATP by scintillation counting method
[12] = test system: Discoidin domain-containing receptor 2 (Homo sapiens), Q16832 [UNDEFINED MUTATION]; test: Inhibition of recombinant human DDR2 S642A mutant (467 to end residues) at 10 uM using KKSRGDYMTMQIG as substrate measured after 40 mins in presence of [gamma33P]ATP by scintillation counting method
[13] = molecular target: CREB-binding protein (Homo sapiens) (UniProt Q92793); test: Binding affinity to human partial length CREBBP (R1081 to G1197 residues) expressed in bacterial expression system at 1 uM by BROMOscan assay
Procedure, shortened: (§2)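 BROMOscan bromodomain cross-screen run by an outside service, compound at 1 µM against 32 recombinant bromodomains. Binding given as percent of control.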

[14] = molecular target: Fibroblast growth factor receptor 2 (Homo sapiens) (UniProt P21802); test: Inhibition of recombinant human FGFR2 (456 to 770 residues) at 10 uM using poly(Glu, Tyr) 4:1 as substrate measured after 40 mins in presence of [gamma33P]ATP by scintillation counting method
[15] = molecular target: SWI/SNF-related matrix-associated actin-dependent regulator of chromatin subfamily A member 4 (Homo sapiens) (UniProt P51532); test: Binding affinity to human partial length SMARCA4 (A1448 to S1575 residues) expressed in bacterial expression system at 1 uM by BROMOscan assay; procedure, shortened: as §2
[16] = molecular target: Hepatocyte growth factor receptor (Homo sapiens) (UniProt P08581); test: Inhibition of recombinant human MET A1209G/V1290L mutant (974 to end residues) at 10 uM using KKKGQEEEYVFIE as substrate measured after 40 mins in presence of [gamma33P]ATP by scintillation counting method
[17] = molecular target: Tau-tubulin kinase 2 (Homo sapiens) (UniProt Q6IQ55); test: Inhibition of human TTBK2 (1 to 331 residues) using Casein as substrate measured after 40 mins in presence of [gamma33P]ATP by scintillation counting method
[18] = molecular target: Serine/threonine-protein kinase Nek1 (Homo sapiens) (UniProt Q96PY6); test: Inhibition of recombinant human NEK1 (1 to 505 residues) at 10 uM using RLGRDKYKTLRQIRQ as substrate measured after 40 mins in presence of [gamma33P]ATP by scintillation counting method
[19] = molecular target: Calcium/calmodulin-dependent protein kinase type II subunit alpha (Homo sapiens) (UniProt Q9UQM7); test: Inhibition of recombinant full-length human CaMK2alpha at 10 uM using calmodulin as substrate measured after 40 mins in presence of [gamma33P]ATP by scintillation counting method
[20] = test system: Phosphorylase b kinase gamma catalytic chain, liver/testis isoform (Homo sapiens), P15735 [F290L]; test: Inhibition of recombinant human PhKgamma2 F290L mutant (1 to 301 residues) at 10 uM using KKLNRTLSFAEPG as substrate measured after 40 mins in presence of [gamma33P]ATP by scintillation counting method
[21] = test system: Casein kinase I isoform gamma-3 (Homo sapiens), Q9Y6M4 [UNDEFINED MUTATION]; test: Inhibition of recombinant human CK1gamma3 K91E/R174G/E302D mutant (1 to 330 residues) at 10 uM using KRRRALS(p)VASLPGL as substrate measured after 40 mins in presence of [gamma33P]ATP by scintillation counting method
[22] = molecular target: Ribosomal protein S6 kinase alpha-3 (Homo sapiens) (UniProt P51812); test: Inhibition of human Rsk2 (2 to end residues) using KKKNRTLSVA as substrate measured after 40 mins in presence of [gamma33P]ATP by scintillation counting method; procedure, shortened: as §1

Sequence of CREB-binding protein (Homo sapiens) (Q92793 2-2442 limits assumed): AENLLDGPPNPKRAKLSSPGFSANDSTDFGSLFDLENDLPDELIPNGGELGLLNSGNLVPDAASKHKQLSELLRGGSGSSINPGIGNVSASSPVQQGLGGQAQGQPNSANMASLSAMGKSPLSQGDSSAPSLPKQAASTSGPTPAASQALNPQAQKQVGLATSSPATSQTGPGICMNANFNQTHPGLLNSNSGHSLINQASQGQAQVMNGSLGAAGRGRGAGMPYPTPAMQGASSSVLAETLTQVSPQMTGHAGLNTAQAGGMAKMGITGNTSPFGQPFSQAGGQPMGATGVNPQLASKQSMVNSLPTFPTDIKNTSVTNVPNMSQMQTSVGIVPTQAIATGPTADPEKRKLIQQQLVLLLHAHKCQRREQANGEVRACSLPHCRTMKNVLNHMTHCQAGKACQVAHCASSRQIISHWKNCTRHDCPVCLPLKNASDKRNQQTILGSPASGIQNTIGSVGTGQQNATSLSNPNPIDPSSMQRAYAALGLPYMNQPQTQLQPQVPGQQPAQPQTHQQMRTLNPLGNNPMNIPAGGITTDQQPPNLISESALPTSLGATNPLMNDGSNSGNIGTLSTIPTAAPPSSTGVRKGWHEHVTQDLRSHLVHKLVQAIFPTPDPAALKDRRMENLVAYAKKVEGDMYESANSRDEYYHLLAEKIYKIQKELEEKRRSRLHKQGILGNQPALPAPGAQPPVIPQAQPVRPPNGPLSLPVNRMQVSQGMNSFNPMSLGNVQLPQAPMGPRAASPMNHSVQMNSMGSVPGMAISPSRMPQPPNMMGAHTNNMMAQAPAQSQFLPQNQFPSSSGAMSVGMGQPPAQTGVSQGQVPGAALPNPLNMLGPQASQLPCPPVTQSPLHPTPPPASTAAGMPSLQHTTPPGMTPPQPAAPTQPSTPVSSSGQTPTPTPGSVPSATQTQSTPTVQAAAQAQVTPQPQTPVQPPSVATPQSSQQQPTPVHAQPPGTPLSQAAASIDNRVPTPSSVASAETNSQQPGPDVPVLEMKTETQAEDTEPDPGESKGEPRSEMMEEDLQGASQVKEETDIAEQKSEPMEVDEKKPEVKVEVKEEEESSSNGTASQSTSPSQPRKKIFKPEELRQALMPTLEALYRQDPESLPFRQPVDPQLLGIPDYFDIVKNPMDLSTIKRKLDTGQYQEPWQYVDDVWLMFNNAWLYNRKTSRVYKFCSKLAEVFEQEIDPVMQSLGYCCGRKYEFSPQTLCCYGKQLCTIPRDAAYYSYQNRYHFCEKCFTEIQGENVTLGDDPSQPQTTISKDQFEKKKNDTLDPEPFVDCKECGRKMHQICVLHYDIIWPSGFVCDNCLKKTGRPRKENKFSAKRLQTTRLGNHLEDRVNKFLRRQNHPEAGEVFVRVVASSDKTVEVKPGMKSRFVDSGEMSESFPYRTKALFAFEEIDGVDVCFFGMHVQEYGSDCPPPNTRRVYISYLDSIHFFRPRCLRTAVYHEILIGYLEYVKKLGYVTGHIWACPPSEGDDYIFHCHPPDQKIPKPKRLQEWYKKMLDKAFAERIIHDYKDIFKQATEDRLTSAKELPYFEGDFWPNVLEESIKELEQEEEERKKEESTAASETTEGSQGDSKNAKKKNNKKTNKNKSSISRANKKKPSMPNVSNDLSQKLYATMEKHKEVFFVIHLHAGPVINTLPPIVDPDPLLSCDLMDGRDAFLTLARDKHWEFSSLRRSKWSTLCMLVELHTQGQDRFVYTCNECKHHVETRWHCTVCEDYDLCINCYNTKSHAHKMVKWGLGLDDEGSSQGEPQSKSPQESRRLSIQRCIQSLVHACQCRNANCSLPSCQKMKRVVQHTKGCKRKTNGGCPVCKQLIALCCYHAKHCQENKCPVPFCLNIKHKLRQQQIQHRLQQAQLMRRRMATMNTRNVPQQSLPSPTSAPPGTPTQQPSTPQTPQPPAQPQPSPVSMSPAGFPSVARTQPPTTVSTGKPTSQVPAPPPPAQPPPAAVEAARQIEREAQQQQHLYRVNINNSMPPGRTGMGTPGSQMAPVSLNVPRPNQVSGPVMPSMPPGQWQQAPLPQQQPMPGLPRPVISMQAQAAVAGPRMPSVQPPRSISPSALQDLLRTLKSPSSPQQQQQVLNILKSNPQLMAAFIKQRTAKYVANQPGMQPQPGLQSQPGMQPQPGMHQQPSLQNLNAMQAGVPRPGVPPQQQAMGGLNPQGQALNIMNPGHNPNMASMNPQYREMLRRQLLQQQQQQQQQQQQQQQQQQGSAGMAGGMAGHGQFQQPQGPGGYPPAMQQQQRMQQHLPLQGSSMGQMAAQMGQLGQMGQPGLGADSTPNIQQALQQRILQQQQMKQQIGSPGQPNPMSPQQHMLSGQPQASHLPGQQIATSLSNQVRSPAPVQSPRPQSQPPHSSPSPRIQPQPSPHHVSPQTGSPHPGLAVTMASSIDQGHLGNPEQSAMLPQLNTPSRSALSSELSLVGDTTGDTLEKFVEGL
Sequence of FKBP12A/mTOR (Homo sapiens) (P62942 2-108 limits assumed, other chains not shown): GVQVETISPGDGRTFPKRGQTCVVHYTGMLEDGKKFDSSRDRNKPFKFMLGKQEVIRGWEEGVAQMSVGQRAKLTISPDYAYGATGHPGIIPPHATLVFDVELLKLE
Sequence of Casein kinase I isoform gamma-3 (Homo sapiens), Q9Y6M4 [UNDEFINED MUTATION] (Q9Y6M4 whole entry, looked up, stated change not applied, the tested form may be a part, canonical isoform): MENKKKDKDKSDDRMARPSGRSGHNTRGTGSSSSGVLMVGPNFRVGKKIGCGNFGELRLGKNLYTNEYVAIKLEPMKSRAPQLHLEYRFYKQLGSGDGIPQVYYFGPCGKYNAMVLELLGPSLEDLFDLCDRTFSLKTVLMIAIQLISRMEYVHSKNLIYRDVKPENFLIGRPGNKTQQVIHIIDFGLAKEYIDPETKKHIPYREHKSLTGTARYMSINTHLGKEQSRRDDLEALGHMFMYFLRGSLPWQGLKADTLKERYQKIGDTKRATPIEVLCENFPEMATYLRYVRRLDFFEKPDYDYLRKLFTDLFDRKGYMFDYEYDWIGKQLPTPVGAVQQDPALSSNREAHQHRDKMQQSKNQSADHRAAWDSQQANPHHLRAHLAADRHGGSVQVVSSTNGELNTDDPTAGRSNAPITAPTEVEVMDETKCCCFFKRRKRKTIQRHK
Sequence of Hepatocyte growth factor receptor (Homo sapiens) (P08581 whole entry, the tested form may be a part): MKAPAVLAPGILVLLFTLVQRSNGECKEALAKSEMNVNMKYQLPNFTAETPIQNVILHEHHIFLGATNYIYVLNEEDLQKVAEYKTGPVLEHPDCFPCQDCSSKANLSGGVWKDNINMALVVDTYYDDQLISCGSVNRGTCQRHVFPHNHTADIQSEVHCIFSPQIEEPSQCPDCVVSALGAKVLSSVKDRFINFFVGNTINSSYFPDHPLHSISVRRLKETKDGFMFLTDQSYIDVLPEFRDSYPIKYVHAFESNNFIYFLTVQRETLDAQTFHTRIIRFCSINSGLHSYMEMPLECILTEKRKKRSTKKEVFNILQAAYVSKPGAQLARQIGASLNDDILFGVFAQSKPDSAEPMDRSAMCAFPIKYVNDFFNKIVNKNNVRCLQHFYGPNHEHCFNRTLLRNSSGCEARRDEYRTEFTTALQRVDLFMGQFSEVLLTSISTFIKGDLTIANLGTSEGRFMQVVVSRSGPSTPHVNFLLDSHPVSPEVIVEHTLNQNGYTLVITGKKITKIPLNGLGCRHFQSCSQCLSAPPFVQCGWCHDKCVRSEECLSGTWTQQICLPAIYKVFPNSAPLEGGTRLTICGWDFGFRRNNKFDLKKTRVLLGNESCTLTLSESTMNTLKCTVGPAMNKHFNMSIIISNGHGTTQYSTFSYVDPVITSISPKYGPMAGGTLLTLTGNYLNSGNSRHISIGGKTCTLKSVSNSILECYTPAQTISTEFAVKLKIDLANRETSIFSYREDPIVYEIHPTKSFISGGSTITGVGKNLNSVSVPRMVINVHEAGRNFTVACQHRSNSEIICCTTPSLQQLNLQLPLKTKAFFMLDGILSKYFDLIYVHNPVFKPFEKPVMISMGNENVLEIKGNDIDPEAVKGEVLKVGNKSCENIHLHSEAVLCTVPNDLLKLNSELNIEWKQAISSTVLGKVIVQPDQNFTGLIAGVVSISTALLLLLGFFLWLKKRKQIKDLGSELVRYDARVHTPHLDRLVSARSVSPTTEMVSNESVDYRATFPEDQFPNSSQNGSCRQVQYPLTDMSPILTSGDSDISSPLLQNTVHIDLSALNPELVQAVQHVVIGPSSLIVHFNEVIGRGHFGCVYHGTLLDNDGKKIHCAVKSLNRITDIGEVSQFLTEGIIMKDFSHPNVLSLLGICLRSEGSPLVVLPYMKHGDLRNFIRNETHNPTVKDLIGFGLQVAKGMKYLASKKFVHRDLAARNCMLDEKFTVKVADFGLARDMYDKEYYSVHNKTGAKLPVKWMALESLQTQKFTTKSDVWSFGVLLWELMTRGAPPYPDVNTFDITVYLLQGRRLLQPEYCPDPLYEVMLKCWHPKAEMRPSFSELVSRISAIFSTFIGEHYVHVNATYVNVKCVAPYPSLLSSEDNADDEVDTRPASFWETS
Sequence of Dual specificity mitogen-activated protein kinase kinase 1 (Homo sapiens) (Q02750 whole entry): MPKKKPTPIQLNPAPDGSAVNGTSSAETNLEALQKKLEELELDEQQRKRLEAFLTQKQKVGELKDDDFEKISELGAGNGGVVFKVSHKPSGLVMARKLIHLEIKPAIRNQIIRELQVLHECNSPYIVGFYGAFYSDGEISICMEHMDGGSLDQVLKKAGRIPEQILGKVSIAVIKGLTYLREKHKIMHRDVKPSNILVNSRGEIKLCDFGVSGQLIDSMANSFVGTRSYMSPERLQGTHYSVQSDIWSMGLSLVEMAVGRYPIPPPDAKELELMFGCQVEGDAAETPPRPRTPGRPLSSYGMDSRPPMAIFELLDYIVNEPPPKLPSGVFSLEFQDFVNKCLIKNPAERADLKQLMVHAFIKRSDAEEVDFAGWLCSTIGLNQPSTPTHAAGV

CN1C[C@H](Nc2nc3cc[nH]c3c(=O)n2C)C[C@H](c2ccc3c(c2)OCCO3)C1
inactive: inhibition [1] | inhibition [2] | inhibition [3] | inhibition [4] | inhibition [5] | inhibition [6] | inhibition [7] | inhibition [8] | inhibition (Homo sapiens) | inhibition [9] | inhibition [10] | inhibition [11] | inhibition [12] | Activity [13] | inhibition [14] | Activity [15] | inhibition [16] | inhibition [17] | inhibition [18] | inhibition [19] | inhibition [20] | inhibition [21] | inhibition [22]
